# From ChEMBL document CHEMBL1135790, “2-Substituted 4-(thio)chromenone 6-O-sulfamates: potent inhibitors of human steroid sulfatase” (J Med Chem, 2002)
# Columns and labels:
# Steryl-sulfatase = target: T1, Steryl-sulfatase (Homo sapiens, UniProt P08842); test: Inhibitory activity against purified human steroid sulfatase (STS)
# T1 sequence (P08842 whole entry): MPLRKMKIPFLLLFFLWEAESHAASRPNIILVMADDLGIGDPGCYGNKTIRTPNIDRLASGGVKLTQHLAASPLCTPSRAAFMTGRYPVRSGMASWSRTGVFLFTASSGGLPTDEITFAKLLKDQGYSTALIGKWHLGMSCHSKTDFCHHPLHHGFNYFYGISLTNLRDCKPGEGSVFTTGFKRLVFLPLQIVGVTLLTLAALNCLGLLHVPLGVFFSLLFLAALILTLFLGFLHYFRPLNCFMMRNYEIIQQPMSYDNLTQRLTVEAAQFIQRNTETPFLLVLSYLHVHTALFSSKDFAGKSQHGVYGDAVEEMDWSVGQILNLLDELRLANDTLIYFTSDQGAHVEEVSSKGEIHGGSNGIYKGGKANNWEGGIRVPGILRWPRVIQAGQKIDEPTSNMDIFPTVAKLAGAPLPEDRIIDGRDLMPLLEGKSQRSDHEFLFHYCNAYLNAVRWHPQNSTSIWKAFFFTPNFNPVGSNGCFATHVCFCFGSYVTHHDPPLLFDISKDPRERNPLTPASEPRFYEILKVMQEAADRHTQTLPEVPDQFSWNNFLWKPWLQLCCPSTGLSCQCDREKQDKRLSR
# Procedure, shortened: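 Human STS from stably transfected recombinant CHO cells, microsomal fraction solubilized in Triton X-100 and purified by chromatography to >95%. Enzyme (0.6 units) mixed with 4-MUS, 0.75 mM before mixing, in 0.1 M Tris-HCl pH 7.5, 0.1% Triton. Compounds at graded concentrations from ethanol stocks (final ethanol ≤2%). Incubation 60 min, 37 °C. Stopped with 0.2 M NaOH. Fluorescence ex 355/em 448 nm. IC50 from nonlinear regression; mean of triplicates.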
# [1] = Rate constant of inactivation
# [2] = Inhibition constant as dissociation constant of the noncovalent (STS) enzyme-inhibitor complex; type: ADME
# Procedure, shortened: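 Human placental microsomes (about 10 mg/mL protein) preincubated with inhibitor dilutions in 0.1 M Tris-HCl pH 7.5 for 1-20 min. Free inhibitor removed with dextran-coated charcoal. Residual activity measured in the supernatant with 4-MUS (1.5 mM before mixing), 20 min at 37 °C, stopped with NaOH, ex 355/em 460 nm. kapp from double-exponential fits. KI and kinact from a double-reciprocal plot of kapp against inhibitor concentration.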
# [3] = Ratio of kinact (rate constant of inactivation) to that of KI (inhibition constant) indicates efficacy of irreversible inhibition.
SMILES,IC50 (Steryl-sulfatase) [µM],kinact [1] [s⁻¹],Ki [2] [µM],K inact/Ki [3]
CC(C)(C)c1cc(=O)c2cc(OS(N)(=O)=O)ccc2s1,0.0056,–,–,–
CCCc1cc(=O)c2ccc(OS(N)(=O)=O)cc2o1,> 100,–,–,–
CCCCCCCCCc1cc(=O)c2cc(OS(N)(=O)=O)ccc2o1,0.403,0.006,1.7,0.35 10e4 M-1 s-1
NS(=O)(=O)Oc1ccc2c(=O)c(-c3ccccc3)coc2c1,0.437,–,–,–
CCCCCCCCC(C)(C)c1cc(=O)c2cc(OS(N)(=O)=O)ccc2o1,0.078,–,–,–
NS(=O)(=O)Oc1ccc2sc(-c3ccccc3)cc(=O)c2c1,0.062,–,–,–
NS(=O)(=O)Oc1ccc2oc(CCc3ccccc3)cc(=O)c2c1,0.19,–,–,–
CC(C)(C)c1cc(=O)c2cc(OS(N)(=O)=O)ccc2o1,0.022,0.07,0.9,–
CCCc1cc(=O)c2cc(OS(N)(=O)=O)ccc2o1,0.722,–,–,–
NS(=O)(=O)Oc1ccc2oc(/C=C/c3ccccc3)cc(=O)c2c1,1.62,–,–,–
NS(=O)(=O)Oc1ccc2oc(-c3ccccc3)cc(=O)c2c1,0.672,–,–,–
NS(=O)(=O)Oc1ccc2oc(Cc3ccccc3)cc(=O)c2c1,1.62,–,–,–

# The next lines start with the values.
IC50 (Steryl-sulfatase) [µM],kinact [1] [s⁻¹],Ki [2] [µM],K inact/Ki [3],SMILES
0.062,0.035,1,–,NS(=O)(=O)Oc1ccc2oc(C3CCCCC3)cc(=O)c2c1
0.14,0.017,1.86,–,NS(=O)(=O)Oc1ccc2c(c1)C(=O)CC(C13CC4CC(CC(C4)C1)C3)O2 (centres undefined)
0.011,0.074,0.5,–,CCCCCC12CCC(c3cc(=O)c4cc(OS(N)(=O)=O)ccc4o3)(CC1)CC2
24.3,0.018,53.7,–,NS(=O)(=O)Oc1ccc2c(c1)C(O)CC(C1CCCCC1)O2 (centres undefined)
0.134,0.011,0.73,–,NS(=O)(=O)Oc1ccc2oc(C3CCCC3)cc(=O)c2c1
0.045,–,–,–,CC1(C)C(c2cc(=O)c3cc(OS(N)(=O)=O)ccc3o2)C1(C)C
0.045,0.04,1.1,–,NS(=O)(=O)Oc1ccc2oc(C3CCCCCCCCCCC3)cc(=O)c2c1
6.33,0.02,24,–,NS(=O)(=O)Oc1ccc2c(=O)cc(C3CCCCC3)oc2c1
0.011,0.042,0.22,–,NS(=O)(=O)Oc1ccc2oc(C3C4CC5CC3CC5C4)cc(=O)c2c1 (centres undefined)
2.58,–,–,–,NS(=O)(=O)Oc1ccc2c(c1)C(=O)CC(c1ccccc1)O2 (centres undefined)
0.28,–,–,–,NS(=O)(=O)Oc1ccc2c(c1)C(=O)CC(C1CCCCC1)O2 (centres undefined)
11.2,0.016,32,–,NS(=O)(=O)Oc1ccc2c(c1)CCC(C1CCCCC1)O2 (centres undefined)
0.00034,0.115,0.21,–,NS(=O)(=O)Oc1ccc2sc(C34CC5CC(CC(C5)C3)C4)cc(=O)c2c1
0.05,0.07,1.2,–,NS(=O)(=O)Oc1ccc2c(=O)c(C3CCCCC3)coc2c1
0.291,–,–,–,NS(=O)(=O)Oc1ccc2c(c1)C(O)CC(C13CC4CC(CC(C4)C1)C3)O2 (centres undefined)
